Results published in ChEMBL document CHEMBL1137353, “6-(4-chlorophenyl)-3-substituted-thieno[3,2-d]pyrimidin-4(3H)-one-based melanin-concentrating hormone receptor 1 antagonist” (J Med Chem, 2006).
Blank lines part the entries; values can stand above or below the molecule they belong to.

Columns and labels:
[1] = target: Melanin-concentrating hormone receptor 1 (Homo sapiens, UniProt Q99705); experiment: Antagonist activity against human MCH1 receptor stably-expressed in CHO cells by Gal4/Elk1-Luc reporter assay; format: functional, cell-based
Summary of the method: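 Human MCHR1 antagonism read out in CHO cells carrying a Gal4/Elk1 luciferase reporter. IC50 values are averages of 2-3 experiments.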

[2] = Oral bioavailability in rat at 3 mg/kg, iv and 10 mg/kg, po; format: ADME, organism-based; settings: in vivo
Summary of the method: (§1)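 Rat PK. Dosed in 20% DMSO/21% Solutol in 10 mM MSA (final concentration), n = 2. IV dose 3 mg/kg, PO dose 10 mg/kg. Plasma drug levels measured by LC-MS/MS. Half-life taken from the IV dosing.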

[3] = Half life in rat at 3 mg/kg, iv; format: ADME, organism-based; set-up: dose 3 mg/kg, route intravenous; settings: in vivo; summary of the method: as §1
[4] = Volume of distribution in rat at 3 mg/kg, iv and 10 mg/kg, po; format: ADME, organism-based; settings: in vivo, read-out: Vss; summary of the method: as §1
[5] = Total clearance in rat at 3 mg/kg, iv and 10 mg/kg, po; format: ADME, organism-based; settings: in vivo; summary of the method: as §1
[6] = Dissociation constant, pKa of the compound; format: physicochemical
[7] = system: Mus musculus; experiment: Reduction in body weight of DIO AKR/J mouse relative to control at 1 mg/kg/day, po after 21 days; format: functional; set-up: scale not given: the % may be the effect or the level left
Summary of the method: (§2)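 Diet-induced obese AKR/J mice on a high-fat diet (58% kcal fat). Oral dosing once daily for 21 days. Weight change expressed as percentage of pretreatment body weight for each group. Vehicle group and rimonabant (CB1 inverse agonist) used as controls. Mean ± SEM.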

[8] = system: Mus musculus; experiment: Reduction in body weight of DIO AKR/J mouse relative to control at 3 mg/kg/day, po after 21 days; format: functional; set-up: scale not given: the % may be the effect or the level left; summary of the method: as §2
[9] = system: Mus musculus; experiment: Reduction in body weight of DIO AKR/J mouse relative to control at 10 mg/kg/day, po after 21 days; format: functional; set-up: scale not given: the % may be the effect or the level left; summary of the method: as §2

Chain of Melanin-concentrating hormone receptor 1 (Q99705 whole entry, the tested form may be a part): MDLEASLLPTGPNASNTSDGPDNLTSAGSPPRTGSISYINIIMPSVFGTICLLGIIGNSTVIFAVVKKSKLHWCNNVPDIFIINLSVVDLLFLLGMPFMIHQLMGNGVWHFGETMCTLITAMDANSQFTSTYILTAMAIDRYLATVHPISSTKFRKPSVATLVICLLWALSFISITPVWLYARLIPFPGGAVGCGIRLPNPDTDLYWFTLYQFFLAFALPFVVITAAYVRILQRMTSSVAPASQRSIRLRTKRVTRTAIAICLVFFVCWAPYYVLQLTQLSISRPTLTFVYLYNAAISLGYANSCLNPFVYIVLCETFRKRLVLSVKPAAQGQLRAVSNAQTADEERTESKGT

Structure (SMILES): O=c1c2sc(-c3ccc(Cl)cc3)cc2ncn1-c1ccc2c(c1)CCC(CN1CCCCC1)C2 (stereo not given)
- IC50 [1]: 3.1 nM

Structure (SMILES): O=c1c2sc(-c3ccc(Cl)cc3)cc2ncn1-c1ccc2cc(CN3CCCCC3)ccc2c1
- IC50 [1]: 0.39 nM

Structure (SMILES): O=C(NCCCN1CCCC1)c1ccc2cc(-n3cnc4cc(-c5ccc(Cl)cc5)sc4c3=O)ccc2c1
- IC50 [1]: 1410 nM

Structure (SMILES): CN(C)CC1CCc2cc(-n3cnc4cc(-c5ccc(Cl)cc5)sc4c3=O)ccc2C1 (stereo not given)
- IC50 [1]: 1.1 nM

Structure (SMILES): O=c1c2sc(-c3ccc(Cl)cc3)cc2ncn1-c1ccc2c(c1)CCC(CN1CCCC1)C2 (stereo not given)
- IC50 [1]: 1.3 nM

Structure (SMILES): CN(C)Cc1cc2cc(-n3cnc4cc(-c5ccc(Cl)cc5)sc4c3=O)ccc2s1
- IC50 [1]: 1.3 nM

Structure (SMILES): O=C(NCCN1CCCC1)c1ccc2cc(-n3cnc4cc(-c5ccc(Cl)cc5)sc4c3=O)ccc2c1
- IC50 [1]: 5 nM

Structure (SMILES): O=C(c1ccc2cc(-n3cnc4cc(-c5ccc(Cl)cc5)sc4c3=O)ccc2c1)N1CCCC1
- IC50 [1]: > 10000 nM

Structure (SMILES): O=c1c2sc(-c3ccc(Cl)cc3)cc2ncn1-c1ccc2oc(CN3CCCC3)cc2c1
- bioavailability [2]: 21%
- half-life [3]: 1.6 h
- Vd [4]: 8.5 L/kg
- clearance [5]: 115 mL/min/kg
- IC50 [1]: 1.1 nM

Structure (SMILES): O=c1c2sc(-c3ccc(Cl)cc3)cc2ncn1-c1ccc2cc(CO)ccc2c1
- IC50 [1]: 31.6 nM

Structure (SMILES): COC[C@H]1CCCN1Cc1cc2cc(-n3cnc4cc(-c5ccc(Cl)cc5)sc4c3=O)ccc2n1C
- IC50 [1]: 1.4 nM

Structure (SMILES): Cn1c(CN2CCCC2)cc2cc(-n3cnc4cc(-c5ccc(Cl)cc5)sc4c3=O)ccc21
- IC50 [1]: 1.1 nM

Structure (SMILES): O=c1c2sc(-c3ccc(Cl)cc3)cc2ncn1-c1ccc2c(c1)CCC(CN1CCCCC1)=C2
- IC50 [1]: 0.75 nM

Structure (SMILES): COC[C@H]1CCCN1Cc1cc2cc(-n3cnc4cc(-c5ccc(Cl)cc5)sc4c3=O)ccc2o1
- IC50 [1]: 9.5 nM

Structure (SMILES): O=c1c2sc(-c3ccc(Cl)cc3)cc2ncn1-c1ccc2c(c1)CCC(CN1CCCC1)=C2
- bioavailability [2]: 57%
- half-life [3]: 11 h
- Vd [4]: 15.7 L/kg
- clearance [5]: 21.2 mL/min/kg
- IC50 [1]: 0.87 nM

Structure (SMILES): CN(C)CC1=Cc2ccc(-n3cnc4cc(-c5ccc(Cl)cc5)sc4c3=O)cc2CC1
- bioavailability [2]: 67%
- half-life [3]: 3 h
- Vd [4]: 16 L/kg
- clearance [5]: 80 mL/min/kg
- IC50 [1]: 2.7 nM

Structure (SMILES): O=C(O)c1ccc2cc(-n3cnc4cc(-c5ccc(Cl)cc5)sc4c3=O)ccc2c1
- IC50 [1]: > 10000 nM

Structure (SMILES): Cc1c(C(=O)NN2CCCCC2)nn(-c2ccc(Cl)cc2Cl)c1-c1ccc(Cl)cc1 [RIMONABANT]
- Activity [9]: 8.4%

The next lines start with results.

- pKa [6]: 7.91
- bioavailability [2]: 27.9%
- half-life [3]: 5.9 h
- Vd [4]: 0.6 L/kg
- clearance [5]: 2.9 mL/min/kg
- IC50 [1]: 5.7 nM
Structure (SMILES): O=c1c2sc(-c3ccc(Cl)cc3)cc2ncn1-c1ccc2sc(CN3CCC(c4ccccc4)CC3)cc2c1

- IC50 [1]: > 10000 nM
Structure (SMILES): O=c1c2sc(-c3ccc(Cl)cc3)cc2ncn1-c1ccc2ccccc2c1

- bioavailability [2]: 36.1%
- half-life [3]: 2.1 h
- Vd [4]: 3.6 L/kg
- clearance [5]: 30.8 mL/min/kg
- IC50 [1]: 2.5 nM
Structure (SMILES): O=c1c2sc(-c3ccc(Cl)cc3)cc2ncn1-c1ccc2sc(CN3CC[C@@H](O)C3)cc2c1

- IC50 [1]: 0.91 nM
Structure (SMILES): O=c1c2sc(-c3ccc(Cl)cc3)cc2ncn1-c1ccc2sc(CN3CCCC3)cc2c1

- IC50 [1]: 29 nM
Structure (SMILES): O=c1c2sc(-c3ccc(Cl)cc3)cc2ncn1-c1ccc2sc(CN3CCN(c4ccccc4)CC3)cc2c1

- IC50 [1]: 38 nM
Structure (SMILES): O=c1c2sc(-c3ccc(Cl)cc3)cc2ncn1-c1ccc2sc(CN3CCOCC3)cc2c1

- bioavailability [2]: 66%
- half-life [3]: 9.1 h
- Vd [4]: 20.4 L/kg
- clearance [5]: 39 mL/min/kg
- IC50 [1]: 5.7 nM
Structure (SMILES): CN1CCN(Cc2cc3cc(-n4cnc5cc(-c6ccc(Cl)cc6)sc5c4=O)ccc3s2)CC1
- Activity [7]: 1.1%
- Activity [8]: 3.2%
- Activity [9]: 11.8%

- pKa [6]: 8.29
- IC50 [1]: 2 nM
Structure (SMILES): O=c1c2sc(-c3ccc(Cl)cc3)cc2ncn1-c1ccc2sc(CN3CCCCC3)cc2c1
